The test system of data set [1] is A2780. Put plainly: Antiproliferative activity against human A2780 cells incubated for 72 hrs by MTT assay. The data set is classed as functional, cell-based. The settings on record: A2780, 72 h. Summed up:
(§1)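 MTT assay after 72 h continuous exposure in MDA-MB-231 breast and A2780 ovarian cancer cells and MRC-5 normal lung fibroblasts. IC50 taken from the resulting dose–response.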

Data set [2] deals with MDA-MB-231. Put plainly: Antiproliferative activity against human MDA-MB-231 cells incubated for 72 hrs by MTT assay. The data set is classed as functional, cell-based. The following applies: MDA-MB-231, 72 h. Summed up:
as §1

Data set [3] in a line: Antiproliferative activity against human MRC5 cells incubated for 72 hrs by MTT assay. Format: toxicity, cell-based. Put shortly:
as §1

The subject of data set [4] is A2780. Nature of the data set: Induction of apoptosis in human A2780 cells assessed as early apoptosis level at 20 uM incubated for 48 hrs by PI and FITC-Annexin V staining based flow cytometry. Format: functional. Put shortly: (§2)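 A2780 cells exposed to compound (20 μM) for 48 h. Cells then stained with FITC-Annexin V and propidium iodide and analysed by flow cytometry for early and late apoptotic fractions. Triplicate, mean ± standard deviation.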

The test system of data set [5] is A2780. Put plainly: Induction of apoptosis in human A2780 cells assessed as late apoptosis level at 20 uM incubated for 48 hrs by PI and FITC-Annexin V staining based flow cytometry. Format: functional. Put shortly:
as §2

The nature of data set [6]: (§3) Inhibition of cellular uptake of fluorescent glucose 2-NBDG in human A2780 cells at 50 uM incubated for 20 mins by flow cytometry. The arrangement: scale not given: the % may be the effect or the level left. Format: functional. Put shortly:
(§4)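 A2780 cells held 12 h in glucose-free medium. They were then coincubated for 20 min with compound (50 μM) and 2-NBDG (100 μM) in growth medium with 1 g/L D-glucose. 2-NBDG uptake was read as flow-cytometric fluorescence, with phloretin (50 μM) as positive control. Triplicate, mean ± standard deviation.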

Data set [7] is described as follows: Ratio of IC50 for antiproliferative activity against human A2780 cells incubated for 72 hrs in presence of 12.5 uM GLUT1 inhibitor phloretin by MTT assay to IC50 antiproliferative activity against human A2780 cells incubated for 72 hrs in absence of 12.5 uM GLUT1 inhibitor phloretin by MTT assay. The data set is classed as functional. Put shortly: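 A2780 ovarian cancer cells were treated for 72 h with compound, either alone or coincubated with the GLUT1 inhibitor phloretin at 12.5 μM. Viability was read by MTT assay. IC50 values were determined in triplicate under each condition and reported as averages ± standard deviation. The value is the IC50 with phloretin relative to the IC50 without it.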

Data set [8] has as its system MDA-MB-231. Put plainly: Antiproliferative activity against human MDA-MB-231 cells ectopically overexpressing GLUT1 incubated for 72 hrs by MTT assay relative to normal cells. Format: functional, cell-based. Put shortly: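 MDA-MB-231 derivative line transduced to overexpress GLUT1 is compared with an isogenic control line transduced with the same vector expressing Turbo-635 fluorescent protein. GLUT1 levels were checked by Western blot. IC50 from MTT after 72 h. Triplicate, mean ± standard deviation.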

Data set [9] is described as follows: Induction of intracellular iron sequestration in human A2780 cells at 20 uM by calcein based fluorescence assay.
Data set [10] has as its system A2780. Nature of the data set: Antiproliferative activity against human A2780 cells incubated for 72 hrs in presence of 12.5 uM GLUT1 inhibitor phloretin by MTT assay. Format: functional, cell-based. Put shortly:
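A2780 cells given test compound together with the GLUT1 inhibitor phloretin (12.5 μM) for 72 h. Read-out by MTT, giving IC50. Triplicate runs, reported as mean ± standard deviation.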

Data set [11] relates to A2780. The data set is described as §3. The data set is classed as functional. Summed up: as §4

Each structure is given as a SMILES string. pIC50: −log10 of the molar value. The source made the active and inactive calls. No cut-off for these calls is given here.

For the compound `O=C(CCSSc1ccccc1/C=N/NC(=O)c1ccccc1)OC[C@H]1OC(O)C[C@@H](O)[C@@H]1O` (stereo partly drawn), the results for the pIC50 in the data set with A2780 [1] and with MDA-MB-231 [2] were 5.60 and 4.66, respectively. The compound also yielded a half-maximal inhibitory concentration (IC50) at 72 h in [3] of 29 µM. Moreover, the Activity in the data set on A2780 [4] was 5%; with A2780 [5], 20%; in data set [6], over 20%; in data set [9] it was 20%. In data set [7], the “Ratio IC50” value was over 5. In addition, the outcome in the data set with MDA-MB-231 [8] was Active.

Turning to `COC(=O)CCSSc1ccccc1/C=N/NC(=O)c1ccccc1`, the pIC50 with A2780 [1] is 5.68; with MDA-MB-231 [2], 4.92. The compound also showed an IC50 at 72 h in data set [3] of 12 µM. Besides, the results for the Activity (in the data set with A2780 [4]; in [9]) were 5% and 20%, respectively. For the same compound, the inhibition result in the data set on A2780 [10] is “Active”. For the same compound, in the data set with MDA-MB-231 [8], the result was Active.

`OC[C@H]1OC(O)C[C@@H](O)[C@@H]1O` (stereo partly drawn): the results for the Activity with A2780 [4] and in the data set with A2780 [5] were 3.6% and 3.4%, respectively.

For `CC(=O)N(O)CCCCCNC(=O)CCC(=O)N(O)CCCCCNC(=O)CCC(=O)N(O)CCCCCN` [DEFEROXAMINE], the values for the pIC50 with A2780 [1] and in the data set on MDA-MB-231 [2] were 5.46 and 5.21, respectively. Besides, in [3], the IC50 at 72 h stood at 9 µM.

With `O=C(CCSSc1ccccc1/C=N/NC(=O)c1ccccc1)N[C@H]1C(O)O[C@H](CO)[C@@H](O)[C@@H]1O` (stereo partly drawn), the results for the pIC50 in the data set on A2780 [1] and in the data set with MDA-MB-231 [2] were 5.28 and 4.77, respectively. It took 33 µM to reach half-maximal inhibition in [3] (IC50 at 72 h). Moreover, the Activity with A2780 [4] is listed as 5%; in data set [6] it was over 20%; in [9] it was 20%. Besides, the outcome with MDA-MB-231 [8] was Active.

In the case of `O=C(CCSSc1ccccc1/C=N/NC(=O)c1ccccc1)OC[C@H]1OC(O)[C@H](O)[C@@H](O)[C@@H]1O` (stereo partly drawn), the pIC50 in the data set on A2780 [1] is 5.28; with MDA-MB-231 [2], 4.77. In [3], half-maximal inhibition (IC50 at 72 h) required 26 µM. The Activity is 5% in the data set on A2780 [4], over 20% in [6] and 20% in data set [9]. In the data set on MDA-MB-231 [8], the outcome was Active.

Consider `O=C(N/N=C/c1ccccc1O)c1ccncc1` [SALINAZID], for which the Activity was found to be 7.8% in the data set with A2780 [4] and 38% with A2780 [5].

For `O=C(CCc1ccc(O)cc1)c1c(O)cc(O)cc1O`, the inhibition result in the data set with A2780 [11] was “Active”.
